Results published in ChEMBL document CHEMBL1122634 (J Med Chem, 1984).

Legend:
[1] = tested on: Rattus norvegicus; experiment: In vivo adrenals distribution of [11C]-labeled compound in Fisher rat 10 min after injection via caudal vein along with 18 ug of unlabeled estradiol.; type: ADME, organism-based, Adrenal gland; settings: iv
How it was run: (§1)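 Immature female Fisher rats, 3-4 weeks old, about 50 g. Tracer was HPLC-purified, dried, redissolved in ethanol and diluted in saline. […] Animals were killed by cardiac puncture at 10 min and tissues counted. Values are % injected dose/g normalized to 100 g body weight, mean ± SD of five rats. Rats were paired (with/without carrier) and compared by paired Student's t test.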

[2] = tested on: Rattus norvegicus; experiment: In vivo adrenals distribution of [11C]-labeled compound in Fisher rat 10 min after injection via caudal vein.; type: ADME, organism-based, Adrenal gland; settings: iv; how it was run: as §1
[3] = species: Rattus norvegicus; experiment: (§2) Tissue to blood ratio 10 min after injection of compound; type: functional
How it was run: (§3)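 Immature female Fisher rats, about 50 g. […] Rats were killed at 10 min and tissue and blood radioactivity counted. Results are tissue-to-blood ratios, mean ± SD of five rats, compared between paired animals by paired Student's t test (p < 0.05 significant).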

[4] = tested on: Rattus norvegicus; experiment: In vivo lung distribution of [11C]-labeled compound in Fisher rat 10 min after injection via caudal vein along with 18 ug of unlabeled estradiol.; type: ADME, organism-based; settings: iv; how it was run: as §1
[5] = tested on: Rattus norvegicus; experiment: In vivo liver distribution of [11C]-labeled compound in Fisher rat 10 min after injection via caudal vein along with 18 ug of unlabeled estradiol.; type: ADME, organism-based; settings: iv; how it was run: as §1
[6] = tested on: Rattus norvegicus; experiment: In vivo lung distribution of [11C]-labeled compound in Fisher rat 10 min after injection via caudal vein.; type: ADME, organism-based; settings: iv; how it was run: as §1
[7] = species: Rattus norvegicus; experiment: as §2; type: functional; how it was run: as §3; remark: listed apart in the source
[8] = species: Rattus norvegicus; experiment: as §2; type: functional; how it was run: as §3; remark: listed apart in the source
[9] = species: Rattus norvegicus; experiment: (§4) Tissue to blood ratio 10 min after injection of compound & Estradiol; type: functional; how it was run: as §3
[10] = species: Rattus norvegicus; experiment: as §4; type: functional; how it was run: as §3; remark: listed apart in the source
[11] = tested on: Rattus norvegicus; experiment: In vivo blood distribution of [11C]-labeled compound in Fisher rat 10 min after injection via caudal vein along with 18 ug of unlabeled estradiol.; type: ADME, organism-based; settings: iv; how it was run: as §1
[12] = tested on: Rattus norvegicus; experiment: In vivo blood distribution of [11C]-labeled compound in Fisher rat 10 min after injection via caudal vein.; type: ADME, organism-based; settings: iv; how it was run: as §1
[13] = tested on: Rattus norvegicus; experiment: In vivo uterus distribution of [11C]-labeled compound in Fisher rat 10 min after injection via caudal vein along with 18 ug of unlabeled estradiol.; type: ADME, organism-based; settings: iv; how it was run: as §1
[14] = tested on: Rattus norvegicus; experiment: In vivo uterus distribution of [11C]-labeled compound in Fisher rat 10 min after injection via caudal vein.; type: ADME, organism-based; settings: iv; how it was run: as §1
[15] = species: Rattus norvegicus; experiment: as §2; type: functional; how it was run: as §3; remark: listed apart in the source
[16] = tested on: Rattus norvegicus; experiment: In vivo muscle distribution of [11C]-labeled compound in Fisher rat 10 min after injection via caudal vein along with 18 ug of unlabeled estradiol.; type: ADME, organism-based, Muscle tissue; settings: iv; how it was run: as §1
[17] = species: Rattus norvegicus; experiment: as §2; type: functional; how it was run: as §3; remark: listed apart in the source
[18] = tested on: Rattus norvegicus; experiment: In vivo muscle distribution of [11C]-labeled compound in Fisher rat 10 min after injection via caudal vein.; type: ADME, organism-based, Muscle tissue; settings: iv; how it was run: as §1
[19] = species: Rattus norvegicus; experiment: as §4; type: functional; how it was run: as §3; remark: listed apart in the source
[20] = species: Rattus norvegicus; experiment: as §4; type: functional; how it was run: as §3; remark: listed apart in the source
[21] = species: Rattus norvegicus; experiment: as §4; type: functional; how it was run: as §3; remark: listed apart in the source
[22] = species: Rattus norvegicus; experiment: as §4; type: functional; how it was run: as §3; remark: listed apart in the source
[23] = species: Rattus norvegicus; experiment: as §4; type: functional; how it was run: as §3; remark: listed apart in the source
[24] = tested on: Rattus norvegicus; experiment: In vivo spleen distribution of [11C]-labeled compound in Fisher rat 10 min after injection via caudal vein along with 18 ug of unlabeled estradiol.; type: ADME, organism-based; settings: iv; how it was run: as §1
[25] = tested on: Rattus norvegicus; experiment: In vivo spleen distribution of [11C]-labeled compound in Fisher rat 10 min after injection via caudal vein.; type: ADME, organism-based; settings: iv; how it was run: as §1
[26] = species: Rattus norvegicus; experiment: as §2; type: functional; how it was run: as §3; remark: listed apart in the source
[27] = species: Rattus norvegicus; experiment: as §4; type: functional; how it was run: as §3; remark: listed apart in the source
[28] = tested on: Rattus norvegicus; experiment: In vivo ovaries distribution of [11C]-labeled compound in Fisher rat 10 min after injection via caudal vein along with 18 ug of unlabeled estradiol.; type: ADME, organism-based, Female gonad; settings: iv; how it was run: as §1
[29] = tested on: Rattus norvegicus; experiment: In vivo ovaries distribution of [11C]-labeled compound in Fisher rat 10 min after injection via caudal vein.; type: ADME, organism-based, Female gonad; settings: iv; how it was run: as §1
[30] = species: Rattus norvegicus; experiment: as §2; type: functional; how it was run: as §3; remark: listed apart in the source
[31] = tested on: Rattus norvegicus; experiment: In vivo kidneys distribution of [11C]-labeled compound in Fisher rat 10 min after injection via caudal vein along with 18 ug of unlabeled estradiol.; type: ADME, organism-based, Kidney; settings: iv; how it was run: as §1
[32] = tested on: Rattus norvegicus; experiment: In vivo kidneys distribution of [11C]-labeled compound in Fisher rat 10 min after injection via caudal vein.; type: ADME, organism-based, Kidney; settings: iv; how it was run: as §1
[33] = species: Rattus norvegicus; experiment: as §2; type: functional; how it was run: as §3; remark: listed apart in the source
[34] = tested on: Rattus norvegicus; experiment: In vivo liver distribution of [11C]-labeled compound in Fisher rat 10 min after injection via caudal vein.; type: ADME, organism-based; settings: iv; how it was run: as §1
[35] = species: Rattus norvegicus; experiment: as §2; type: functional; how it was run: as §3; remark: listed apart in the source
[36] = species: Rattus norvegicus; experiment: as §4; type: functional; how it was run: as §3; remark: listed apart in the source
[37] = species: Rattus norvegicus; experiment: as §2; type: functional; how it was run: as §3; remark: listed apart in the source
[38] = species: Rattus norvegicus; experiment: as §4; type: functional; how it was run: as §3; remark: listed apart in the source
[39] = species: Rattus norvegicus; experiment: as §2; type: functional; how it was run: as §3; remark: listed apart in the source
[40] = species: Rattus norvegicus; experiment: as §4; type: functional; how it was run: as §3; remark: listed apart in the source
[41] = species: Rattus norvegicus; experiment: as §2; type: functional; how it was run: as §3; remark: listed apart in the source
[42] = species: Rattus norvegicus; experiment: as §4; type: functional; how it was run: as §3; remark: listed apart in the source
[43] = species: Rattus norvegicus; experiment: as §2; type: functional; how it was run: as §3; remark: listed apart in the source
[44] = species: Rattus norvegicus; experiment: as §4; type: functional; how it was run: as §3; remark: listed apart in the source
[45] = species: Rattus norvegicus; experiment: as §2; type: functional; how it was run: as §3; remark: listed apart in the source
[46] = species: Rattus norvegicus; experiment: as §4; type: functional; how it was run: as §3; remark: listed apart in the source
[47] = species: Rattus norvegicus; experiment: as §2; type: functional; how it was run: as §3; remark: listed apart in the source
[48] = species: Rattus norvegicus; experiment: as §4; type: functional; how it was run: as §3; remark: listed apart in the source

Row | Injected dose/g [1] [%] | Injected dose/g [2] [%] | Injected dose/g [4] [%] | Injected dose/g [5] [%] | Injected dose/g [6] [%] | Injected dose/g [11] [%] | Injected dose/g [12] [%] | Injected dose/g [13] [%] | Injected dose/g [14] [%] | Injected dose/g [16] [%] | Injected dose/g [18] [%] | Injected dose/g [24] [%] | Injected dose/g [25] [%] | Injected dose/g [28] [%] | Injected dose/g [29] [%] | Injected dose/g [31] [%] | Injected dose/g [32] [%] | Injected dose/g [34] [%] | Structure (SMILES) | further results
1 | 5.3 | 6.5 | 2.1 | 7.8 | 2.1 | 1.3 | 0.81 | 6.2 | 5 | 1.3 | 1.1 | 1.6 | 2.4 | 3.5 | 2.5 | 5.1 | 2.9 | 8.5 | CCOC(=O)NCCOc1ccc(C(CC)C(CC)c2ccc(O)cc2)cc1 (stereo not drawn) | Tissue/Blood ratio [3]: 8; Tissue/Blood ratio [7]: 2.4; Tissue/Blood ratio [8]: 9; Tissue/Blood ratio [9]: 9.4; Tissue/Blood ratio [10]: 2.5; Tissue/Blood ratio [15]: 6.3; Tissue/Blood ratio [17]: 1.2; Tissue/Blood ratio [19]: 2.8; Tissue/Blood ratio [20]: 5.4; Tissue/Blood ratio [21]: 3.3; Tissue/Blood ratio [22]: 1.3; Tissue/Blood ratio [23]: 3.1; Tissue/Blood ratio [26]: 2.5; Tissue/Blood ratio [27]: 1.9; Tissue/Blood ratio [30]: 3; Tissue/Blood ratio [33]: 3.7
2 | 21.6 | 14.3 | 5.1 | 12.8 | 3.1 | 1.3 | 0.9 | 7.8 | 4.5 | 3.2 | 1.6 | 3.6 | 2.3 | 7.4 | 6.5 | 6.1 | 4.2 | 9.4 | CCOC(=O)NC1CC[C@H]2[C@@H]3CCc4cc(O)ccc4[C@H]3CC[C@]12C (stereo partly drawn) | Ratio [35]: 18; Ratio [36]: 14.9; Ratio [7]: 3.7; Ratio [37]: 9.1; Ratio [38]: 9.1; Ratio [10]: 3.7; Ratio [39]: 5.5; Ratio [40]: 6.2; Ratio [41]: 1.4; Ratio [42]: 1.8; Ratio [43]: 2.8; Ratio [44]: 2.7; Ratio [45]: 9.4; Ratio [46]: 6; Ratio [47]: 4.8; Ratio [48]: 4.3
